PKD1 inh: inhibitors of human PKD1 kinase, biochemical, fluorescence polarization | PKD1 kinase fluorescence polarization assay | inhibition, % (concentration not given with the values) | 200,000 compounds, 0.056% hits | AID 797, 2007; in the data active means inhibition above about 50%
ABCG2 block: ABCG2 efflux pump inhibitors, primary screen, multiplex with ABCB1, IgMXP3 cells, flow cytometry; Broad substrate specificity ATP-binding cassette transporter ABCG2 (Homo sapiens), Q9UNQ0; JC-1 efflux; inhibition, % at 6.6 µM; 190,000 compounds, 0.1% hits; AID 1325, 2008;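 active means inhibition above 80%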
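Incubation: cells with compound and JC-1, 10 min at 25 °C, rotating, no wash / Test system: IgMXP3 (ABCG2) plus far-red-tagged CCRF-Adr (ABCB1) cells / Compound dosing: one concentration, 6.6 µM final / Also added: JC-1 fluorescent substrate / Evaluation: efflux inhibition in percent versus controls / Detection: flow cytometry, 530 nm JC-1 signal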
ABCB1 block: ABCB1 efflux pump inhibitors, primary screen, cell-based, multiplex, flow cytometry, ABCG2 counter-screen; ATP-dependent translocase ABCB1 (Homo sapiens), P08183; CCRF-Adr cells, JC-1 efflux; inhibition, % at 6.6 µM; 190,000 compounds, 0.067% hits; AID 1326, 2008; in the data active means inhibition above about 40%;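 further: higher value means more JC-1 retained so stronger ABCB1 efflux block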
Target sequence (P08183 whole entry, looked up): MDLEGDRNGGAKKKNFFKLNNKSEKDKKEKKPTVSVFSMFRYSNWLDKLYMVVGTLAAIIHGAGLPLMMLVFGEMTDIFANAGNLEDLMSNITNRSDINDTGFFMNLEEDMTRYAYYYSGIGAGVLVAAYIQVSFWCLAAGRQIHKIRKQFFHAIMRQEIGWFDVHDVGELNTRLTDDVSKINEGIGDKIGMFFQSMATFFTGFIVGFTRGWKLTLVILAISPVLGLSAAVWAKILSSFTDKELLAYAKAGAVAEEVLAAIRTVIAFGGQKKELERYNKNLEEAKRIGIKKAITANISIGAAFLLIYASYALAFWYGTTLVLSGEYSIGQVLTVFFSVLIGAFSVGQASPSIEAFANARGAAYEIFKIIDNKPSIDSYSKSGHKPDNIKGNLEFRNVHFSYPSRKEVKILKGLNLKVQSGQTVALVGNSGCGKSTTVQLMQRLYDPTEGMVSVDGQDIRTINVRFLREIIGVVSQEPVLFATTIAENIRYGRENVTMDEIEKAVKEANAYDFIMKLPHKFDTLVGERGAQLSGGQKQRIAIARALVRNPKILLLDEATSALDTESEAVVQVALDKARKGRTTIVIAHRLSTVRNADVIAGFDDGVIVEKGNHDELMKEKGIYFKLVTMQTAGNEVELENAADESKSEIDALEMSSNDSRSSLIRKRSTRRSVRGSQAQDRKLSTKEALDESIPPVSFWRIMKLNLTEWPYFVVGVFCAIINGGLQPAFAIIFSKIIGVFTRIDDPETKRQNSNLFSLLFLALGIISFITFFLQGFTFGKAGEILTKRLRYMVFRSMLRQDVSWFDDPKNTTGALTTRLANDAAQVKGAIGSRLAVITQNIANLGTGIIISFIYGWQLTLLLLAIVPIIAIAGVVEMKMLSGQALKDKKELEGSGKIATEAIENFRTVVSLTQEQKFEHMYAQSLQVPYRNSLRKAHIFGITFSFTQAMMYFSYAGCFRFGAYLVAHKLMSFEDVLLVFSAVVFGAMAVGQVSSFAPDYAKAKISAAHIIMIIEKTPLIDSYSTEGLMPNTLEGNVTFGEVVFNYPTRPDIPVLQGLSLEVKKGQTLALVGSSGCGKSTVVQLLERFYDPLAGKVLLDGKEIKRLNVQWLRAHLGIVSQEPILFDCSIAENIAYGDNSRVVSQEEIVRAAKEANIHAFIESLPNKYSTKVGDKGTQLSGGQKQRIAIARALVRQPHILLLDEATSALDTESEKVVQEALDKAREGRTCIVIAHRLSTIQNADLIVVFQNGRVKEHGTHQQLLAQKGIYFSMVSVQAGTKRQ
NCF1 inh: p47phox/p22phox peptide binding inhibitors, primary screen, biochemical, uHTS, NADPH oxidase regulatory subunit; fluorescence polarization, 2 h; inhibition, % at 24.7 µM; 220,000 compounds, 0.53% hits; Neutrophil cytosol factor 1 (Homo sapiens), P14598; AID 1274, 2008;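 active means inhibition above about 30%, limit read from the data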
HSV augment: enhancers of HSV replication in host cells, fold increase, host cell viability; HSV replication augmentation in cells; maximum fold increase; AID 1956, 2009; 220,000 compounds, 0.005% hits; in the data active means maximum fold increase above about 1.5; inconclusive means no clear call, values can overlap the other calls; tested in PC3 cells
PHOSPHO1 block: PubChem AID 1565 | recombinant PHOSPHO1, absorbance phosphatase assay | Phosphoethanolamine/phosphocholine phosphatase (Homo sapiens), Q8TCT1 | 290,000 compounds, 1.1% hits | inhibition, % at 13.3 µM; in the data active means inhibition above about 60%
Of the large screens only hits and unclear results are named; the others gave an inactive call; ! = not confirmed by another sample. The list is not random: actives were taken first. Their share in the collection is about 1.6%.

CCc1nnc(NC(=O)Cn2c(=O)oc3ccccc32)s1	none
CSc1ncc(Cl)c(C(=O)Nc2ccc(NC(C)=O)cc2)n1	PHOSPHO1 block 60.0
CC1CCCC(C)N1c1nnc(NC(=O)Cn2c(=O)oc3ccccc32)s1 (stereo not drawn)	PHOSPHO1 block 62
CCc1ccc(-c2csc(NC(=O)Oc3ccccc3)n2)cc1	NCF1 inh 30.3
CCCCOc1ccc(Cc2n[nH]c(=S)n2N)cc1	PHOSPHO1 block 79
N#Cc1c2nc3ccccc3nc2n2cc(NC(=O)c3ccc(F)cc3)ccc12	NCF1 inh 55 (no result: HSV augment)
COc1cc(NC(=O)COC(C)=O)c(C)cc1[N+](=O)[O-]	none
CCC(C)C(NC(=O)c1ccccc1NC(=O)c1ccc(OC)cc1)C(=O)NCc1ccco1 (stereo not drawn)	NCF1 inh 50 (no result: HSV augment)
CCCc1cc(=O)oc2cc(C)cc(OC(C)C(=O)NCc3ccncc3)c12 (stereo not drawn)	none (no result: PKD1 inh, ABCG2 block, ABCB1 block, NCF1 inh, HSV augment)
CN(C)CCNc1ncnc2c1sc1nc(-c3ccccc3)c3c(c12)CCCC3	none (no result: PKD1 inh, ABCG2 block, ABCB1 block)
COc1ccc(C)cc1NC(=O)CCNS(=O)(=O)c1ccc2c(c1)CCC(=O)N2	none (no result: PKD1 inh, ABCG2 block, ABCB1 block, NCF1 inh, HSV augment)
CCn1c(-c2ccccc2)c[nH]c1=S	PHOSPHO1 block 98.0
COc1ccc(Br)cc1C1CC(=O)C(C)C(c2cc(Br)ccc2OC)N1 (stereo not drawn)	none (no result: PKD1 inh, ABCG2 block, ABCB1 block, NCF1 inh, HSV augment)
Cc1ccc(NC(=S)Nc2ccc3nc(-c4ccccn4)c(-c4ccccn4)nc3c2)cc1C	NCF1 inh 112.2
Clc1cc(Cl)cc(C2=NC(Cc3ccccc3)CO2)c1 (stereo not drawn)	none (no result: PKD1 inh, ABCG2 block, ABCB1 block, NCF1 inh, PHOSPHO1 block)
CCOc1ccc(S(=O)(=O)n2nc(C)cc2C)cc1	none (no result: PKD1 inh, ABCG2 block, ABCB1 block, NCF1 inh, HSV augment)
c1ccc(CCc2nn3c(Cn4nnc5ccccc54)nnc3s2)cc1	none
O=C1NC2(CCCC2)C(=O)N1CCS(=O)(=O)Oc1ccccc1	PHOSPHO1 block 64.7
Cc1ccc2nc(N3C(=O)C(O)=C(C(=O)c4ccco4)C3c3cccs3)sc2c1 (stereo not drawn)	PHOSPHO1 block 86.2
CCOC(=O)c1c(N)sn(-c2ccccc2C)c1=S	PHOSPHO1 block 96.0
CC(C)c1ccc(S(=O)(=O)N2CCN(CCC(=O)Nc3ccc(N(C)C)cc3)CC2)cc1	PHOSPHO1 block 82.6
CCCN1C(=O)C2(C(C(=O)c3ccc(C)o3)=C(O)C(=O)N2CCCOC)c2ccccc21 (stereo not drawn)	none (no result: PKD1 inh, ABCG2 block, ABCB1 block, HSV augment)
Cc1ccc2c(c1)-c1c(ssc1=S)C(C)(C)N2C(=O)CSc1nncn1C	none
COC(=O)c1cc(S(=O)(=O)NC2CCC(C)CC2)cn1C (stereo not drawn)	PHOSPHO1 block 64 (no result: PKD1 inh, ABCG2 block, ABCB1 block, NCF1 inh, HSV augment)
COC(=O)[C@@H]1CC[C@H](C)[C@@H](c2ccc(C)cc2)N1C(=O)c1ccc(/C=N/OC[C@@H](O)[C@H]2O[C@@H]3OC(C)(C)O[C@@H]3[C@H]2O)cc1	none (no result: HSV augment)
Cc1cc(C)cc(NC(=O)CN2CCC(NC(=O)c3cccc(F)c3)CC2)c1	none (no result: PKD1 inh, ABCG2 block, ABCB1 block, NCF1 inh, HSV augment)
Cc1ccc(C(=O)CSc2ncn[nH]2)cc1	PHOSPHO1 block 97
CC1CCCCN1CCNC(=O)c1ccc2c(=O)n(Cc3ccc(Cl)cc3)c(=S)[nH]c2c1 (stereo not drawn)	none (no result: PKD1 inh, ABCG2 block, ABCB1 block, NCF1 inh, HSV augment)
COc1ccc(C(=O)/C=C/Nc2cc(C)ccn2)cc1	none (no result: PKD1 inh, ABCG2 block, ABCB1 block)
Cc1cc2nnc(SC3CCOC3=O)n2c2ccccc12 (stereo not drawn)	PHOSPHO1 block 74.0
O=C1CC(=O)N(Cc2ccco2)C(=S)N1	PHOSPHO1 block 89
COc1cccc(CC2CC(=O)N(c3ccc4c(C)cc(=O)oc4c3)C2=O)c1 (stereo not drawn)	PHOSPHO1 block 61
COc1cccc(OC)c1-c1nn2c(-c3cc(-c4ccccc4)n[nH]3)nnc2s1	NCF1 inh 54.4
O=C(Oc1ccccc1)c1cccc2cccnc12	NCF1 inh 99.2
COc1ccc(N2CCN(c3oc(-c4ccccc4OC)nc3C#N)CC2)cc1	NCF1 inh 54 (no result: HSV augment)
c1ccc(OCc2nn3c(Cn4nnc5ccccc54)nnc3s2)cc1	PHOSPHO1 block 82.6
Clc1ccc(-c2cn3nc4c(nc3n2)CCCC4)cc1	PHOSPHO1 block 88
S=c1[nH]nc(-c2ccco2)n1Cc1ccccc1	PHOSPHO1 block 79
COc1ccc2c(C)c(CC(=O)N3CCN(C(=O)C4COc5ccccc5O4)CC3)c(=O)oc2c1 (stereo not drawn)	PHOSPHO1 block 63.6 (no result: PKD1 inh, ABCG2 block, ABCB1 block, NCF1 inh, HSV augment)
O=C(CSc1ncn[nH]1)c1ccc(OC(F)F)cc1	none
O=C1c2cccc3c(O)ccc(c23)C(=O)N1Cc1ccccc1	NCF1 inh 37, HSV augment inconclusive
CN1c2ccccc2C(C)(C)C12CCCC(=O)N2 (stereo not drawn)	PHOSPHO1 block 86.6
CC1=NOC(=O)/C1=C/c1ccc(N(C)C)cc1	NCF1 inh 180.7
CCN=C1Sc2nc3ccc(OCC)cc3cc2CN1CCOC	PHOSPHO1 block 71.9
Cc1ccc(NC(=O)CSc2ncn[nH]2)cc1	none
CN(C)CCCOC(=O)COc1ccc(C(C)(C)C)cc1	none
Fc1ccc(CNc2ccccn2)cc1	none (no result: PKD1 inh, ABCG2 block, ABCB1 block, NCF1 inh, HSV augment)
COc1cccc(-c2nnc3sc(-c4ccccc4)nn23)c1	none
COc1ccc(NC(=S)N2CCN(S(=O)(=O)c3ccc(F)cc3)CC2)cc1	PHOSPHO1 block 65.8 (no result: PKD1 inh, ABCG2 block, ABCB1 block, NCF1 inh, HSV augment)
COc1ccc(-c2cc(=O)oc3cc(OCC(C)=O)ccc23)cc1	none
OCC1CCCCN1CC(O)COC(c1ccc(F)cc1)c1ccc(F)cc1 (stereo not drawn)	none (no result: PKD1 inh, ABCG2 block, ABCB1 block, NCF1 inh, HSV augment)
Cc1ncc([N+](=O)[O-])n1CC(=O)Nc1ccc(F)cc1F	none (no result: PKD1 inh, ABCG2 block, ABCB1 block, NCF1 inh, HSV augment)
CCc1nn(CC(=O)N2CCCCCC2)c(=O)c2cc3ccccc3n12	none (no result: PKD1 inh, ABCG2 block, ABCB1 block, NCF1 inh, HSV augment)
O=C(CCCn1c(=S)[nH]c2ccc(Br)cc2c1=O)NCc1ccccn1	none (no result: PKD1 inh, ABCG2 block, ABCB1 block, NCF1 inh, HSV augment)
CCCc1nnc(NC(=O)Cn2c(=O)oc3cc(Br)ccc32)s1	PHOSPHO1 block 100
COc1ccc2cc3cc(C(=O)Nc4ccc5c(c4)OCCO5)oc3nc2c1	NCF1 inh 32
Oc1[nH]c2ccccc2c1N=NC(=S)N1CCOCC1	none (no result: PKD1 inh, ABCG2 block, ABCB1 block)
COc1ccc(-c2[nH]ncc2CN(C)C(C)c2cccs2)c(F)c1 (stereo not drawn)	none
Cc1cccc(/C=N/NC(=O)C(C)Nc2cccc3ccccc23)n1 (stereo not drawn)	PHOSPHO1 block 80.3
O=C(O)c1cccc(CSc2n[nH]c(-c3ccc(Cl)cc3Cl)n2)c1	none
Cc1ccccc1OCc1n(CC(=O)OC2CC(C)CCC2C(C)C)c2ccccc2[n+]1C (stereo not drawn)	NCF1 inh 38.6!
CCN(CC)CCNC(=O)Cc1nn(Cc2ccccc2)c(=O)c2ccccc12	none
Cc1ccc(C2SCC(C(=O)O)N2C(=O)c2ccc(F)cc2)cc1 (stereo not drawn)	none
Cc1cccc(NS(=O)(=O)c2ccc(-c3ccc(=O)[nH]n3)o2)c1	none (no result: PKD1 inh, ABCG2 block, ABCB1 block, NCF1 inh, HSV augment)
CC(C)CCN1CCN(C2CSCCSC2)CC1CCO (stereo not drawn)	NCF1 inh 42
COc1ccc(-c2cc(=O)oc3cc(OCC(=O)c4cccc([N+](=O)[O-])c4)ccc23)cc1	NCF1 inh 64

Screening results from PubChem.
